This is an account of results in ChEMBL document CHEMBL3259807, “Structure-activity relationships of pyrazole derivatives as potential therapeutics for immune thrombocytopenias” (Bioorg Med Chem, 2014).

Data set [1] is described as follows: Basic dissociation constant, pKa of the compound at 10 mM. Type of data set: physicochemical.
Data set [2] is described as follows: Acidic dissociation constant, pKa of the compound at 10 mM. Type of data set: physicochemical.
Data set [3] is described as follows: Distribution coefficient, log D of the compound at 10 mM at pH 7.4 by pH-metric method. Type of data set: physicochemical. The conditions noted are these: octanol/water.
Data set [4] has as its system PBMC. Briefly: Inhibition of human PBMC-induced phagocytosis of antibody-opsonized RBC at 5 uM incubated for 1 hr prior to RBC addition measured after 2 hrs by phase-contrast microscopy. Type of data set: functional. The essentials: (§1)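 Ficoll-isolated human PBMC cultured overnight (10% FBS, 37 °C, 5% CO2). 7×10^5 cells adhered 1 h on chamber slides, then non-adherent cells removed. Compound or IVIg was added for 1 h, media aspirated, and anti-D-opsonized human R2R2 RBCs added for 2 h. Slides were methanol-fixed and read by phase-contrast, counting ≥100 monocytes for the phagocytosis index. Results are normalized to vehicle (100% phagocytosis). Screen at 5 µM; titration 0.5–100 µM.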

For data set [5], the system named is PBMC. Nature of the data set: Induction of apoptosis in human PBMC assessed as apoptotic index at 10 uM after 1 hr by Annexin V/propidium iodide staining-based FACS analysis relative to IVIg. Format: cell-based. The conditions noted are these: in the assay text read “relative to vehicle” for “relative to IVIg”. A digest of the protocol: (§2)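 Ficoll-isolated human PBMC cultured overnight in 10% FBS medium, 37 °C, 5% CO2. After 1 h adherence, non-adherent cells removed, and the rest were exposed to compound at 10 and 100 µM for 1 h. Cells were then scraped and stained with Annexin V-APC plus PI (1 µg/mL) for flow cytometry. AI = fold increase in % apoptotic cells (Annexin V+ and Annexin V+/PI+) over vehicle.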

The test system of data set [6] is PBMC. Briefly: Induction of apoptosis in human PBMC assessed as apoptotic index at 100 uM after 1 hr by Annexin V/propidium iodide staining-based FACS analysis relative to IVIg. Format: cell-based. The conditions noted are these: in the assay text read “relative to vehicle” for “relative to IVIg”. A digest of the protocol: as §2
In general terms: Flow cytometry measures light scatter and fluorescence of single cells or particles in a stream.

Data set [7] relates to PBMC. Briefly: Inhibition of human PBMC-induced phagocytosis of antibody-opsonized RBC incubated for 1 hr prior to RBC addition measured after 2 hrs by phase-contrast microscopy. Type of data set: functional, cell-based. A digest of the protocol:
as §1

Each structure is given as a SMILES string.

As to `Cc1nn(-c2ccccc2)c(S)c1C(=O)c1ccccc1`, the pKa at 10000 µM is 2.9 in data set [1] and 10.3 in data set [2]. Further, the logD at 10000 µM in data set [3] was -0.3. Further, at 5 µM the inhibition in the data set with PBMC [4] was 0%. Moreover, the Ratio worked out at 2 with PBMC [5] and 1.6 with PBMC [6].
The compound `Cc1nn(-c2ccccc2)c(SSc2c(C(=O)c3ccccc3)c(C)nn2-c2ccccc2)c1C(=O)c1ccccc1` came in with a pKa at 10000 µM in data set [1] of 3.2. This compound displayed a logD at 10000 µM in data set [3] of 8. The compound also showed an inhibition at 5 µM in the data set with PBMC [4] of 32%. The Ratio in the data set on PBMC [5] was 0.8; in the data set with PBMC [6], 1.
Taken in the same sequence, the figures for `Cc1cc(SSc2cc(C)nn2-c2ccccc2)n(-c2ccccc2)n1` were 4.8, 3.2, 45%, 1 and 5.4.
Taken in the same sequence, the figures for `Cc1cc(CCc2cc(C)nn2-c2ccccc2)n(-c2ccccc2)n1` were 2.5, 1.3, 14%, 1 and 0.9.
Taken in the same sequence, the figures for `Cc1cc(COc2cc(C)nn2-c2ccccc2)n(-c2ccccc2)n1` were 2.7, 2.2, 16%, 1.1 and 0.9.
On to `Cc1cc(CNCc2cc(C)nn2-c2ccccc2)n(-c2ccccc2)n1`, for which the pKa at 10000 µM in data set [1] was 2.2. The compound also showed a logD at 10000 µM in data set [3] of 5. In the data set with PBMC [4], this compound registered an inhibition at 5 µM of 20%. In addition, the values for the Ratio in the data set with PBMC [5] and in the data set on PBMC [6] were 1.1 and 0.9, respectively.
With `Cc1cc(OCCOc2cc(C)nn2-c2ccccc2)n(-c2ccccc2)n1`, the pKa at 10000 µM in data set [1] is 2.2. Besides, in data set [3], the logD at 10000 µM was -1.6. The compound further returned an inhibition at 5 µM in the data set with PBMC [4] of 4%. Also, the Ratio in the data set with PBMC [5] and in the data set with PBMC [6] was 1 throughout.
The compound `Cc1cc(Oc2c(N)c(C)nn2-c2ccccc2)n(-c2ccccc2)n1` returned a pKa at 10000 µM in data set [1] of 3.4. The logD at 10000 µM in data set [3] came out at 4. Further, the inhibition at 5 µM with PBMC [4] came out at 2%. In addition, the Ratio in the data set on PBMC [5] stood at 1.2; in the data set on PBMC [6], 1.
Taken in the same sequence, the figures for `Cc1cc(COc2cc(C)nn2-c2ccc([N+](=O)[O-])cc2)n(-c2ccccc2)n1` were 2, 3.7, 16%, 0.8 and 0.8.
Compound `Cc1cc(COc2cc(C)nn2-c2ccccc2)n(Cc2ccccc2)n1` registered a pKa at 10000 µM in data set [1] of 2.1. This compound also yielded a log distribution coefficient (logD) at 10000 µM in data set [3] of 5.3. In the data set with PBMC [4], at 5 µM the inhibition was 0%. The results for the Ratio in the data set on PBMC [5] and in the data set with PBMC [6] were 1.1 and 1, respectively.
With `Cc1cc(OCc2cc(C)nn2-c2ccccc2)n(CC2CCCCC2)n1`, in data set [1], the pKa at 10000 µM came out at 3.6. For the same compound, the log distribution coefficient (logD) at 10000 µM in data set [3] was found to be 4.3. At 5 µM the inhibition with PBMC [4] was 45%. In addition, the Ratio stood at 1 in the data set with PBMC [5] and 1.1 in the data set with PBMC [6].
In data set [1], `Cc1cc(COc2cc(C)nn2C2CCCC2)n(-c2ccccc2)n1` displayed a pKa at 10000 µM of 2.7. The logD at 10000 µM in data set [3] worked out at 1.7. The inhibition at 5 µM with PBMC [4] is 17%. Also, the Ratio came out at 0.9 in the data set on PBMC [5] and 1.2 with PBMC [6].
Take `Cc1cc(OCc2cc(C)nn2-c2ccccc2)n(CCN)n1`: the pKa at 10000 µM in data set [1] stood at 2.5. The compound further returned a log distribution coefficient (logD) at 10000 µM in data set [3] of 5. The inhibition at 5 µM in the data set on PBMC [4] came to 33%. Also, the Ratio with PBMC [5] was determined as 1.1; in the data set with PBMC [6] it was 1.
As to `Cc1cc(OCc2cc(C)nn2-c2ccccc2)n(CC(=O)O)n1`, the pKa at 10000 µM in data set [1] is 7.3; in data set [2], 3.4. In data set [3], this compound gave a log distribution coefficient (logD) at 10000 µM of 1.2. In addition, at 5 µM the inhibition in the data set with PBMC [4] was 10%. The Ratio came out at 1.1 in the data set with PBMC [5] and 1.2 with PBMC [6].
For `Cc1cc(OCc2cc(C)nn2-c2ccccc2)[nH]n1`, the figures for the pKa at 10000 µM in data set [1] and in data set [2] were 2.4 and 12.5, respectively. This compound also yielded a pH-dependent lipophilicity (logD) at 10000 µM in data set [3] of 2.9. In the data set on PBMC [4], this compound gave an inhibition at 5 µM of 6%. For the same compound, the Ratio in the data set on PBMC [5] and in the data set with PBMC [6] was 1 each time.
With `Cc1cc(O)n(Cc2cc(C)nn2-c2ccccc2)n1`, the pKa at 10000 µM turned out to be 2.3 in data set [1] and 8.4 in data set [2]. Besides, in data set [3], the logD at 10000 µM worked out at 4.3. The inhibition at 5 µM in the data set with PBMC [4] is 58%. In addition, the 50% inhibitory concentration (IC50) in the data set on PBMC [7] turned out to be 14 µM. In addition, the Ratio in the data set on PBMC [5] was 1.2; with PBMC [6] it was 1.3.
Take `Cc1cc(OCC2CCCN2Cc2ccccc2)n(-c2ccccc2)n1` (stereo unspecified): the pKa at 10000 µM in data set [1] is 2.4. In data set [3], this compound came in with a log distribution coefficient (logD) at 10000 µM of 4.5. Moreover, testing at 5 µM in the data set with PBMC [4] gave an inhibition of 15%. For the same compound, the Ratio in the data set with PBMC [5] is recorded as 1.1; in the data set on PBMC [6], 0.9.
Take `Cc1nn(-c2ccccc2)c(S)c1C(=O)c1ccno1`: the IC50 with PBMC [7] was determined as 250 µM.

In general, pKa refers to the negative logarithm of the acid dissociation constant. High values mean a group that holds its proton tightly, low ones a group that gives up its proton readily. One may read the logD as lipophilicity at a set pH, counting ionised and neutral species. High values mean a more lipophilic compound, low ones a more hydrophilic compound. As a reminder, the inhibition is how much of the control response was suppressed. The low end stands for a response near the control, the high end for a response far below the control. As a reminder, the IC50 is the concentration needed to halve the response being measured. A higher IC50 goes with lower potency.
